How the values were obtained:
Rattus norvegicus [1] = assay: compound was tested for antipsychotic activity by conditioned avoidance response(CAR) assay in rats with a pretreatment period of 30 min upon intra peritoneal administration at a concentration of 2.5 mg/kg.; type: functional
How it was run: (§1)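 Trained rats (N = 4) were run in 1-h sessions on two consecutive days, with the experimenter blind to drug and dose. Fed rats had food and water until placed in the test chambers. Fasted rats had no food overnight before the experiment.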

Rattus norvegicus [2] = assay: compound was tested for antipsychotic activity by conditioned avoidance response(CAR) assay in rats with a pretreatment period of 30 min upon intra peritoneal administration at a concentration of 1 mg/kg.; type: functional; how it was run: as §1
Rattus norvegicus [3] = assay: compound was tested for antipsychotic activity by conditioned avoidance response(CAR) assay in rats with a pretreatment period of 30 min upon intra peritoneal administration at a concentration of 15 mg/kg.; type: functional
[4] = molecular target: T1, 5-hydroxytryptamine receptor 1A (Rattus norvegicus, UniProt P19327); assay: Compound was evaluated for its binding affinity against 5-hydroxytryptamine 1A receptor from rat cerebral cortex; type: tissue-based
T1 sequence (P19327 whole entry): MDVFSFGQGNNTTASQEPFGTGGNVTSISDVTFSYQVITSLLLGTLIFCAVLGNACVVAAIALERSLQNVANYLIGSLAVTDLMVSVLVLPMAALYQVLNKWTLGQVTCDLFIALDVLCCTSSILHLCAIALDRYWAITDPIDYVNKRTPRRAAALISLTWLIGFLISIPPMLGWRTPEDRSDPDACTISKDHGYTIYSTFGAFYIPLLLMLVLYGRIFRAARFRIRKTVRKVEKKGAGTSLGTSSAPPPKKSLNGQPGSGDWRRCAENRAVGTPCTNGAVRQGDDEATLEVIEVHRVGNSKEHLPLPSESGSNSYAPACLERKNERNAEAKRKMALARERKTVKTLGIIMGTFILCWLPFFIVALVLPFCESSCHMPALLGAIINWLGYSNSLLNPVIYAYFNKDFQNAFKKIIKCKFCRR

Rattus norvegicus [5] = assay: compound was tested for antipsychotic activity by conditioned avoidance response(CAR) assay in rats with a pretreatment period of 240 min upon intra peritoneal administration at a concentration of 2.5 mg/kg.; type: functional; how it was run: as §1
[6] = molecular target: T2, Adrenergic receptor alpha-1 (Rattus norvegicus, UniProt P15823+P23944+P43140); assay: Binding affinity against Alpha-1 adrenergic receptor from rat cerebral cortex; type: tissue-based
T2 sequence (P15823 whole entry): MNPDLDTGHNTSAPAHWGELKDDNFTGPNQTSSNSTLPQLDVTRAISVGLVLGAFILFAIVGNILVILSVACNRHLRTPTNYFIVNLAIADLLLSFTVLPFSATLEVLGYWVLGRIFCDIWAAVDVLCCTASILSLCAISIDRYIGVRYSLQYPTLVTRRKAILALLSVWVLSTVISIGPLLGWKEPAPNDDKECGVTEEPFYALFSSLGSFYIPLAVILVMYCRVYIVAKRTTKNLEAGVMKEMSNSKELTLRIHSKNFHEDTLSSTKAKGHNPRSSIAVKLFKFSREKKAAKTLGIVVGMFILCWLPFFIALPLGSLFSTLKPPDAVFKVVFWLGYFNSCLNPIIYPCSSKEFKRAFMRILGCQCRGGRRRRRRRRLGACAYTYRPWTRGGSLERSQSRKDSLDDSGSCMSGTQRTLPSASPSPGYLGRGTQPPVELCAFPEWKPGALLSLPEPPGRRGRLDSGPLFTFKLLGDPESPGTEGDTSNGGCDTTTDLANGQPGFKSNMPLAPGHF
T2 sequence (P23944 whole entry): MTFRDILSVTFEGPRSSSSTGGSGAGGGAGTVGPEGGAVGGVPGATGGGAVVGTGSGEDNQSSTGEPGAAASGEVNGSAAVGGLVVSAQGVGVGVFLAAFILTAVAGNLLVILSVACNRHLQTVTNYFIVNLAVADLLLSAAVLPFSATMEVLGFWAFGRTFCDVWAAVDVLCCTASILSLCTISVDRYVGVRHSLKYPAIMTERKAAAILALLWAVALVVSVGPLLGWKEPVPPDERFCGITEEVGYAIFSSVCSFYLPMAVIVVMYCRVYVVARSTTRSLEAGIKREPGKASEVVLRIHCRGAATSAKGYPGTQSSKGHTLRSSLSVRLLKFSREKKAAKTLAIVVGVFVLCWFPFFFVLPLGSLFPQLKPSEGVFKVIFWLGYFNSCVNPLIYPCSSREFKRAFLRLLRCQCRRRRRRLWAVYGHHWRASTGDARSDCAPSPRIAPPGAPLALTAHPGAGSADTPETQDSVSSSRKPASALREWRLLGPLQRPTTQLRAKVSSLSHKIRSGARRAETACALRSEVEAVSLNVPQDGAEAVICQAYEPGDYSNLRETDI
T2 sequence (P43140 whole entry): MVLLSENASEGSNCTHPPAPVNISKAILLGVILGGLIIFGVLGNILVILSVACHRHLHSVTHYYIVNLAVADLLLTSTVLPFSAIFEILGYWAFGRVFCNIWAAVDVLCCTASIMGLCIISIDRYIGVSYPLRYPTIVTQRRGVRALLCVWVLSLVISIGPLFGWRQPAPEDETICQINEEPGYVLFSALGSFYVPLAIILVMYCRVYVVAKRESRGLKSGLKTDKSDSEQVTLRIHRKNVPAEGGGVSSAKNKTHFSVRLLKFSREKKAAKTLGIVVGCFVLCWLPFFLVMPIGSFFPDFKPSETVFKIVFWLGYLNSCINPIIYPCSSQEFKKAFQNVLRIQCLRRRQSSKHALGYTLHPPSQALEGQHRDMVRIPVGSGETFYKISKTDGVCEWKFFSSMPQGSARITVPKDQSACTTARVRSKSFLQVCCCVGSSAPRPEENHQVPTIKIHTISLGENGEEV

Rattus norvegicus [7] = assay: Percent catalepsy in male Spargue-Dawley rat at pretreatment time 240 mins and when administered ip at dose 50 mg/kg; type: functional; settings: route intraperitoneal
How it was run: (§2)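 Catalepsy in rats, groups of five per drug treatment, scored blind to drug and dose. Each session included a saline or vehicle negative control and a haloperidol 2 mg/kg positive control. Deaths during the experiment were recorded in the catalepsy column as number dead out of five.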

Rattus norvegicus [8] = assay: compound was tested for antipsychotic activity by conditioned avoidance response(CAR) assay in rats with a pretreatment period of 240 min upon peroral administration at a concentration of 20 mg/kg.; type: functional; settings: route oral; how it was run: as §1
Rattus norvegicus [9] = assay: Percent catalepsy in male Spargue-Dawley rat at pretreatment time 60 mins and when administered ip at dose 50 mg/kg; type: functional; settings: route intraperitoneal; how it was run: as §2
Rattus norvegicus [10] = assay: compound was tested for antipsychotic activity by conditioned avoidance response(CAR) assay in rats with a pretreatment period of 30 min upon intra peritoneal administration at a concentration of 5 mg/kg.; type: functional
How it was run: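 Rat conditioned avoidance test modified from Martin et al. Trained rats (N = 4) were run in 1-h sessions on two consecutive days. Fed animals had food and water until placed in the test chambers. Dosing was ip with 30 min pretreatment, and activity was expressed as percent inhibition at the stated dose.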

Rattus norvegicus [11] = assay: compound was tested for antipsychotic activity by conditioned avoidance response(CAR) assay in rats with a pretreatment period of 60 min upon peroral administration at a concentration of 20 mg/kg.; type: functional; settings: route oral

Q: With `CCN(CC)C(=O)c1cccc(CN2CCN(c3ccccc3OC(C)C)CC2)c1` as the compound, how does the inhibition in vivo at 2.5 mg/kg (Rattus norvegicus [1]) read?
A: Its inhibition in vivo at 2.5 mg/kg is -60%.

Q: And the inhibition in vivo at 1 mg/kg (Rattus norvegicus [2])?
A: The inhibition in vivo at 1 mg/kg was -65.1%.

Q: What about the inhibition in vivo at 15 mg/kg (Rattus norvegicus [3]) of the same compound?
A: The inhibition in vivo at 15 mg/kg was -94.5%.

Q: And the Ki [4]?
A: Its Ki is 2.1 nM.

Q: And the inhibition in vivo at 2.5 mg/kg (Rattus norvegicus [5])?
A: Its inhibition in vivo at 2.5 mg/kg is -44.4%.

Q: What about the Ki [6] of the same compound?
A: The Ki was 4.4 nM.

Q: What about the Catalepsy (Rattus norvegicus [7]) of the same compound?
A: Its Catalepsy is 36.8%.

Q: What about the inhibition in vivo at 20 mg/kg (Rattus norvegicus [8]) of the same compound?
A: The inhibition in vivo at 20 mg/kg was -44.6%.

Q: What about the Catalepsy (Rattus norvegicus [9]) of the same compound?
A: The Catalepsy was 76.9%.

Q: What about the inhibition in vivo at 5 mg/kg (Rattus norvegicus [10]) of the same compound?
A: The inhibition in vivo at 5 mg/kg was -96.2%.

Q: What about the inhibition in vivo at 20 mg/kg (Rattus norvegicus [11]) of the same compound?
A: Its inhibition in vivo at 20 mg/kg is -93.4%.

— ChEMBL document CHEMBL1131239, “Orally active benzamide antipsychotic agents with affinity for dopamine D2, serotonin 5-HT1A, and adrenergic alpha1 receptors” (J Med Chem, 1998)
